Measurements reported in ChEMBL document CHEMBL3351380, “Antioxidant and antimicrobial studies on fused-ring pyrazolones and isoxazolones” (Bioorg Med Chem, 2014).
In brackets after ≈: the same amount, converted by molar mass. Activity calls are given as the source filed them. No cut-off for these calls is given here.

Columns and labels:
Candida albicans [1] = assay: Antifungal activity against Candida albicans assessed as zone of inhibition at 100 ug/ml by agar well diffusion method; format: functional; settings: for zone of inhibition at 100 µg/mL: read-out: IZ
Summary of the method: (§1)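 For the agar well diffusion screen, samples at 100 µg/mL were made from a stock of 10 mg in 1 mL EtOH diluted 1:1 (v/v) with Mueller-Hinton medium. The zone of inhibition was scored as 5–10 mm poor, 10–15 moderate, 15–20 good and 20–25 very good. Gentamycin and nystatin were the reference drugs. Strains were confirmed at the University of Botswana microbiology laboratory.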

Staphylococcus aureus [2] = assay: Antimicrobial activity against Staphylococcus aureus ATCC 25923 by agar well diffusion method; format: functional
Escherichia coli [3] = assay: Antimicrobial activity against Escherichia coli ATCC 8739 by agar well diffusion method; format: functional
Pseudomonas aeruginosa [4] = assay: Antimicrobial activity against Pseudomonas aeruginosa NCIMB 8295 by agar well diffusion method; format: functional
Bacillus subtilis [5] = assay: Antimicrobial activity against Bacillus subtilis NCIB 3610 by agar well diffusion method; format: functional; settings: subsp. subtilis str. NCIB 3610
Candida albicans [6] = assay: Antifungal activity against Candida albicans by agar well diffusion method; format: functional
[7] = Antioxidant activity assessed as DPPH radical scavenging activity after 30 mins by spectrophotometry; format: physicochemical
Summary of the method: (§2)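 DPPH (0.51 mM in methanol) was mixed 1:1 by volume with the compound at several concentrations (100, 50, 25 … µg/mL range). Absorbance was read against a control, and % inhibition = (A0−As)/A0 ×100. Readings were taken at 30 min and 3 h, with ascorbic acid as the reference. Triplicate measurements.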

[8] = Antioxidant activity assessed as DPPH radical scavenging activity after 3 hrs by spectrophotometry; format: physicochemical; summary of the method: as §2
[9] = Metal chelating activity of the compound assessed as formation of iron complex after 20 mins by spectrophotometry; format: physicochemical
Summary of the method: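 Fe2+ chelation was measured by disruption of the o-phenanthroline–Fe2+ complex. O-phenanthroline (0.05% in methanol) and FeCl2 (0.1%) were mixed with the sample at various concentrations and held at room temperature for 20 min, then read at 510 nm. EDTA was the standard chelator. % chelation = (Acontrol−Asample)/Acontrol ×100, and IC50 came from plots of % chelation versus concentration. Triplicates.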

Staphylococcus aureus [10] = assay: Antimicrobial activity against Staphylococcus aureus ATCC 25923 assessed as zone of inhibition at 100 ug/ml by agar well diffusion method; format: functional; settings: for zone of inhibition at 100 µg/mL: read-out: IZ; summary of the method: as §1
Escherichia coli [11] = assay: Antimicrobial activity against Escherichia coli ATCC 8739 assessed as zone of inhibition at 100 ug/ml by agar well diffusion method; format: functional; summary of the method: as §1
Pseudomonas aeruginosa [12] = assay: Antimicrobial activity against Pseudomonas aeruginosa NCIMB 8295 assessed as zone of inhibition at 100 ug/ml by agar well diffusion method; format: functional; summary of the method: as §1
Bacillus subtilis [13] = assay: Antimicrobial activity against Bacillus subtilis NCIB 3610 assessed as zone of inhibition at 100 ug/ml by agar well diffusion method; format: functional; settings: for Activity: subsp. subtilis str. NCIB 3610; for zone of inhibition at 100 µg/mL: subsp. subtilis str. NCIB 3610, read-out: IZ; summary of the method: as §1
[14] = Antioxidant activity assessed as DPPH radical scavenging activity at 10 ug/ml after 3 hrs by spectrophotometry; format: physicochemical

MIC (Staphylococcus aureus [2])	MIC (Escherichia coli [3])	MIC (Pseudomonas aeruginosa [4])	MIC (Bacillus subtilis [5])	MIC (Candida albicans [6])	IC50 [7]	IC50 [8]	IC50 [9]	inhibition (INH) [14]	Structure (SMILES)	Activity (Candida albicans [1])	Activity (Staphylococcus aureus [10])	Activity (Escherichia coli [11])	Activity (Pseudomonas aeruginosa [12])	Activity (Bacillus subtilis [13])	zone of inhibition at 100 µg/mL (Bacillus subtilis [13])	zone of inhibition at 100 µg/mL (Candida albicans [1])	zone of inhibition at 100 µg/mL (Staphylococcus aureus [10])	zone of inhibition at 100 µg/mL (Escherichia coli [11]; read-out: IZ)	zone of inhibition at 100 µg/mL (Pseudomonas aeruginosa [12]; read-out: IZ)
inactive	inactive	inactive	inactive	inactive	275 µg/mL (≈ 697 µM)	140.02 µg/mL (≈ 355 µM)	746.04 µg/mL (≈ 1890 µM)	–	COc1ccc(C2=CC3=NOC(=O)C3C(c3cccc([N+](=O)[O-])c3)C2)c(OC)c1 (stereo not drawn)	inactive	inactive	inactive	inactive	inactive	–	–	–	–	–
inactive	inactive	inactive	2.5 µg/mL (≈ 6.86 µM)	inactive	258.75 µg/mL (≈ 710 µM)	118.69 µg/mL (≈ 326 µM)	704.31 µg/mL (≈ 1930 µM)	–	COc1ccc(C2=CC3=NOC(=O)C3C(c3cccc([N+](=O)[O-])c3)C2)cc1 (stereo not drawn)	inactive	inactive	inactive	inactive	–	12 mm	–	–	–	–
2.5 µg/mL (≈ 7.16 µM)	inactive	inactive	inactive	2.5 µg/mL (≈ 7.16 µM)	55.88 µg/mL (≈ 160 µM)	30.23 µg/mL (≈ 86.5 µM)	80.91 µg/mL (≈ 232 µM)	> 40%	O=C1NN=C2C=C(c3ccc(O)cc3)CC(c3cccc([N+](=O)[O-])c3)C12 (stereo not drawn)	–	–	inactive	inactive	inactive	–	11 mm	11 mm	–	–
2.5 µg/mL (≈ 7.35 µM)	2.5 µg/mL (≈ 7.35 µM)	2.5 µg/mL (≈ 7.35 µM)	1.25 µg/mL (≈ 3.67 µM)	1.25 µg/mL (≈ 3.67 µM)	309.29 µg/mL (≈ 909 µM)	197.78 µg/mL (≈ 581 µM)	675.67 µg/mL (≈ 1990 µM)	–	O=C1ON=C2C=C(c3cccs3)CC(c3cccc([N+](=O)[O-])c3)C12 (stereo not drawn)	–	–	–	–	–	14 mm	15 mm	12 mm	13 mm	11 mm
